Test results reported in ChEMBL document CHEMBL4270554, “Discovery of the cancer cell selective dual acting anti-cancer agent (Z)-2-(1H-indol-3-yl)-3-(isoquinolin-5-yl)acrylonitrile (A131)” (Eur J Med Chem, 2018).
Calls of active or inactive are those of the source. The calls are words filed in the database; no cut-off is given here.

What was measured:
hTERT-BJ [1] = assay: Inhibition of mitotic progression in human hTERT-BJ cells transformed with hTert, small t, shRNAs against p53 and pRb and H-RasV12-ER assessed as increase in phosphorylated histone H3 (Ser10) level at 5 uM after 24 hrs by immunoblot analysis relative to control; format: functional
Procedure, shortened: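 Fully transformed BJ fibroblasts (hTert, small t, shRNAs to p53 and pRb, H-RasV12-ER) treated 24 h at 5 μM. Immunoblot protocol as for HeLa. pH3 (Ser10) band intensity expressed as fold of DMSO control; under 2-fold counted as insignificant.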

hTERT-BJ [2] = assay: Induction of autophagy in human hTERT-BJ cells transformed with hTert, small t, shRNAs against p53 and pRb and H-RasV12-ER assessed as increase in LC3-2 to LC3-1 ratio at 5 uM after 24 hrs by immunoblot analysis relative to control; format: functional
Procedure, shortened: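 Fully transformed BJ fibroblasts (hTert, small t, shRNAs to p53 and pRb, H-RasV12-ER) grown at 37 °C, 5% CO2 in 10% FBS medium; treated 24 h at 5 μM. Triton lysis, 14% SDS-PAGE, LC3 immunoblot; LC3-II/LC3-I band ratio relative to DMSO-treated control, under 2-fold induction deemed insignificant.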

[3] = Half life in pooled female rat liver microsomes at 3 uM preincubated for 5 mins followed by NADPH addition measured after 45 mins by LC-MS/MS method; format: ADME, microsome
Procedure, shortened: (§1)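 Pooled female or male rat liver microsomes (0.3 mg protein/mL) with 3 μM substrate in 0.1 M phosphate buffer pH 7.4, pre-incubated 5 min at 37 °C, started with 1 mM NADPH. Samples at 0-45 min quenched in cold acetonitrile with internal standard, analysed by LC-MS/MS. Triplicates; midazolam positive control, no-NADPH negative control.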

[4] = Half life in pooled male rat liver microsomes at 3 uM preincubated for 5 mins followed by NADPH addition measured after 45 mins by LC-MS/MS method; format: ADME, microsome; procedure, shortened: as §1
[5] = Intrinsic clearance in pooled female rat liver microsomes assessed per mg protein at 3 uM preincubated for 5 mins followed by NADPH addition measured after 45 mins by LC-MS/MS method; format: ADME, microsome; conditions: read-out: CLH
Procedure, shortened: (§2)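 Pooled female or male rat liver microsomes (0.3 mg protein/mL) with substrate at final 3 μM in 0.1 M phosphate pH 7.4. Pre-incubated 5 min at 37 °C, then started with NADPH (final 1 mM). Sampled at 0–45 min in triplicate, quenched with cold acetonitrile plus internal standard. Parent measured by LC-MS/MS. Midazolam as positive control; no-NADPH negative control.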

[6] = Intrinsic clearance in pooled male rat liver microsomes assessed per mg protein at 3 uM preincubated for 5 mins followed by NADPH addition measured after 45 mins by LC-MS/MS method; format: ADME, microsome; conditions: read-out: CLH; procedure, shortened: as §2
BJ [7] = assay: Cell cycle arrest in human BJ cells assessed as accumulation at sub-G1 phase at 5 uM after 48 hrs; format: cell-based
Procedure, shortened: (§3)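 Isogenic normal and fully transformed BJ fibroblasts (hTert, small t, shRNAs to p53 and pRb, H-RasV12-ER) exposed to 5 μM for 48 h. Percentage of cells in sub-G1 phase determined as a cell death measure.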

hTERT-BJ [8] = assay: Cell cycle arrest in human hTERT-BJ cells transformed with hTert, small t, shRNAs against p53 and pRb and H-RasV12-ER assessed as accumulation at sub-G1 phase at 5 uM after 48 hrs; format: functional, cell-based; procedure, shortened: as §3
HCT-15 = assay: Antitumor activity against human HCT15 cells xenografted in BALB/c athymic nu/nu mouse assessed as tumor growth inhibition at 60 mg/kg, iv bid administered every 4 days; format: functional, organism-based
Procedure, shortened: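 Female BALB/c nu/nu mice bearing subcutaneous HCT15 xenografts (groups of 6). Paclitaxel 60 mg/kg given via tail vein twice every 4 days in ethanol:Tween 80:5% glucose (5:15:80). Tumor volumes tracked; mean ± SEM, two-way ANOVA vs vehicle.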

HeLa [9] = assay: Induction of mitotic arrest in human HeLa cells assessed as formation of disorganized spindles at 2.5 uM after 6 hrs by DAPI staining-based immunofluorescence analysis; format: functional, cell-based
HeLa [10] = assay: Induction of autophagy in human HeLa cells assessed as increase in LC3 puncta at 2.5 uM after 6 hrs by DAPI staining-based immunofluorescence microscopy; format: functional, cell-based
Procedure, shortened: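 HeLa cells exposed to compound or DMSO for 6 h, then immunostained for LC3 with DAPI nuclear counterstain. Puncta formation scored by fluorescence imaging as a read-out of LC3-II.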

HeLa [11] = assay: Induction of mitotic arrest in human HeLa cells assessed as formation of disorganized spindles at 15 to 25 uM after 6 hrs by DAPI staining-based immunofluorescence analysis; format: functional, cell-based
HeLa [12] = assay: Induction of mitotic arrest in human HeLa cells expressing GFP-tagged tubulin assessed as appearance of large vacuole like structures that filled out cytoplasmic area at 2.5 uM after 20 hrs by microscopic method; format: functional, cell-based
Procedure, shortened: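 HeLa cells stably expressing GFP-tubulin exposed to compound or DMSO for 20 h. Cytoplasmic vacuole-like structures and mitotic arrest examined by high-resolution microscopy.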

BJ [13] = assay: Induction of apoptosis in human BJ cells transformed with hTert, small t, shRNAs against p53 and pRb and H-RasV12-ER assessed as activation of caspase-3/7 up to 5 uM after 48 hrs by caspase-Glo 3/7 luminescent assay; format: functional, cell-based
Procedure, shortened: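 Normal and transformed BJ cells treated 48 h across a concentration series. Caspase-3/7 activity by Caspase-Glo 3/7 luminescence, normalized to viable cell number from MTT. Mean ± S.D., n=3; two-tailed unpaired t tests.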

HeLa [14] = assay: Induction of autophagy in human HeLa cells assessed as increase in LC3-2 levels after 6 hrs by immunoblot analysis; format: functional, cell-based
Procedure, shortened: (§4)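 HeLa cells treated 6 h with 0.625–10 μM test agent or chloroquine (1.25–100 μM), or DMSO. Lysis in 1% Triton buffer (pH 8.0) with protease and phosphatase inhibitors, 14% SDS-PAGE, immunoblot for LC3, pH3 (Ser10) and β-actin. Band intensity ratios (LC3-II/LC3-I; pH3) expressed relative to DMSO control.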

HeLa [15] = assay: Induction of mitotic arrest in human HeLa cells assessed as formation of misaligned chromosomes at 2.5 uM after 6 hrs by DAPI staining-based immunofluorescence analysis; format: functional, cell-based
HeLa [16] = assay: Induction of mitotic arrest in human HeLa cells assessed as formation of misaligned chromosomes at 15 to 25 uM after 6 hrs by DAPI staining-based immunofluorescence analysis; format: functional, cell-based
HeLa [17] = assay: Inhibition of mitotic progression in human HeLa cells assessed as upregulation of phosphorylated histone H3 (Ser10) level after 6 hrs by immunoblot analysis; format: functional, cell-based; procedure, shortened: as §4
HeLa [18] = assay: Inhibition of colony formation in human HeLa cells after 7 days by plate colony counting method; format: functional, cell-based

SMILES | fold change (FC) (hTERT-BJ [1]) | fold change (FC) (hTERT-BJ [2]) | further results
NC(=O)/C(=C\c1cccc2cnccc12)c1c[nH]c2ccccc12 | 1.3 | 0.6 | –
N#C/C(=C\c1ccnc2ccccc12)c1c[nH]c2ccccc12 | 1.4 | 0.4 | –
N#C/C(=C\c1cccc2cnccc12)c1c[nH]c2ccc(Cl)cc12 | 1.4 | 2 | –
Cc1[nH]c2ccccc2c1/C(C#N)=C/c1cccc2cnccc12 | 1.1 | 0.7 | –
N#C/C(=C\c1cccc2cnccc12)c1c[nH]c2ccc(Br)cc12 | 2.1 | 4 | half-life at 3 µM [3]: 43.8 min; half-life at 3 µM [4]: 19.6 min; microsomal CLint at 3 µM [5]: 53 µL/min/mg; microsomal CLint at 3 µM [6]: 118 µL/min/mg
N#C/C(=C\c1cccc2ccncc12)c1c[nH]c2ccccc12 | 1.5 | 0.7 | –
C(=C\c1c[nH]c2ccccc12)/c1cccc2cnccc12 | 1.3 | 5.4 | Activity (BJ [7]): Non-Toxic; Activity (hTERT-BJ [8]): inactive
N#C/C(=C\c1cccc2cnccc12)c1c[nH]c2ncccc12 | 1.8 | 1.4 | –
N#C/C(=C\c1cccc2cnccc12)c1c[nH]c2ccc(OCCCN3CCCC3)cc12 | 0.9 | 6 | Activity (BJ [7]): Non-Toxic; Activity (hTERT-BJ [8]): inactive
N#C/C(=C\c1cccnc1)c1c[nH]c2ccccc12 | 1.2 | 1.1 | –
N#C/C(=C\c1cccc2ncccc12)c1c[nH]c2ccccc12 | 10.5 | 0.7 | Activity (BJ [7]): Toxic; Activity (hTERT-BJ [8]): Active
N#C/C(=C\c1cccc2cnccc12)c1c[nH]c2cc(CN3CCCC3)ccc12 | 1.1 | 5.7 | –
N#C/C(=C\c1cccc2cnccc12)c1c[nH]c2ccc(F)cc12 | 0.9 | 0.5 | –
N#C/C(=C\c1cccc2cnccc12)c1c[nH]c2c(Br)cccc12 | 1.4 | 2.2 | –
N#C/C(=C\c1cccc2cnccc12)c1c[nH]c2cc(Br)ccc12 | 1.6 | 0.7 | –
N#C/C(=C\c1cccc2cnccc12)c1n[nH]c2ccccc12 | 1.4 | 2 | –
N#C/C(=C/c1cccc2cnccc12)c1nc2ccccc2[nH]1 | 1.1 | 1.2 | Activity (BJ [7]): Non-Toxic; Activity (hTERT-BJ [8]): inactive
N#C/C(=C\c1cccc2cnccc12)c1c[nH]c2cccc(Br)c12 | 1.1 | 0.5 | –

SMILES | fold change (FC) (hTERT-BJ [1]) | fold change (FC) (hTERT-BJ [2]) | further results
COc1ccc2c(/C(C#N)=C/c3cccc4cnccc34)c[nH]c2c1 | 4.3 | 2.6 | –
N#C/C(=C\c1cncc2cnccc12)c1c[nH]c2ccccc12 | 1.4 | 1 | –
CC(=O)Nc1ccc2[nH]cc(/C(C#N)=C/c3cccc4cnccc34)c2c1 | 1.2 | 0.5 | –
CC(=O)O[C@H]1C(=O)[C@@]2(C)[C@H]([C@H](OC(=O)c3ccccc3)[C@]3(O)C[C@H](OC(=O)[C@H](O)[C@@H](NC(=O)c4ccccc4)c4ccccc4)C(C)=C1C3(C)C)[C@]1(OC(C)=O)CO[C@@H]1C[C@@H]2O | – | – | TGI (HCT-15): inactive
N#C/C(=C\c1cccc2cnccc12)c1c[nH]c2ccc(CN3CCCC3)cc12 | 1 | 3.3 | –
COCCOc1ccc2[nH]cc(/C(C#N)=C/c3cccc4cnccc34)c2c1 | 1.6 | 3.2 | Activity (BJ [7]): Non-Toxic; Activity (hTERT-BJ [8]): inactive
N#C/C(=C\c1cccc2cnccc12)c1c[nH]c2ccc(OCCC3OCCO3)cc12 | 1 | 0.7 | –
N#C/C(=C\c1cccc2cccnc12)c1c[nH]c2ccccc12 | 1.3 | 0.6 | –
N#C/C(=C\c1cncc2ccccc12)c1c[nH]c2ccccc12 | 1.3 | 0.7 | Activity (BJ [7]): Non-Toxic; Activity (hTERT-BJ [8]): inactive
COc1ccc2[nH]cc(/C(C#N)=C/c3cccc4cnccc34)c2c1 | 3 | 3.2 | half-life at 3 µM [3]: 33.4 min; half-life at 3 µM [4]: 21.8 min; microsomal CLint at 3 µM [5]: 66 µL/min/mg; microsomal CLint at 3 µM [6]: 106 µL/min/mg
O=C(Nc1cccc2cnccc12)c1c[nH]c2ccccc12 | 1.4 | 0.4 | –
N#C/C(=C\c1cccc2cnccc12)c1c[nH]c2ccc([N+](=O)[O-])cc12 | 0.9 | 0.6 | –
Cn1cc(/C(C#N)=C/c2cccc3cnccc23)c2ccccc21 | 1.1 | 1.6 | –
N#C/C(=C\c1cccc2cnccc12)c1c[nH]c2c(CN3CCCC3)cccc12 | 0.8 | 3.7 | –
N#C/C(=C\c1cccc2cnccc12)c1c[nH]c2ccccc12 | – | – | Activity (HeLa [9]): Active; Activity (HeLa [10]): Active; Activity (HeLa [11]): Active; Activity (HeLa [12]): Active; Activity (BJ [13]): Active; Activity (hTERT-BJ [8]): Active; Activity (HeLa [14]): Dose-dependent effect; Activity (HeLa [15]): Active; Activity (HeLa [16]): Active; inhibition (HeLa [17]): Dose-dependent effect; Activity (HeLa [18]): Dose-dependent effect
COc1cccc2c(/C(C#N)=C/c3cccc4cnccc34)c[nH]c12 | 3.9 | 2.7 | –
N#CC(Cc1cccc2cnccc12)c1c[nH]c2ccccc12 (stereo not drawn) | 1.2 | 0.3 | –
